Measured values taken from ChEMBL document CHEMBL1122501, “Potential antiatherosclerotic agents. 2. (Aralkylamino)- and (alkylamino) benzoic acid analogues of cetaben” (1983).

Columns and labels:
[1] = molecular target: T1, Sterol O-acyltransferase 1 (Rattus norvegicus) (UniProt O70536); test: In vitro inhibitory activity against acyl coenzyme A:cholesterol acyltransferase (ACAT); design: concentration or dose not given beside the values; settings: concentration not given here
T1 sequence (whole entry): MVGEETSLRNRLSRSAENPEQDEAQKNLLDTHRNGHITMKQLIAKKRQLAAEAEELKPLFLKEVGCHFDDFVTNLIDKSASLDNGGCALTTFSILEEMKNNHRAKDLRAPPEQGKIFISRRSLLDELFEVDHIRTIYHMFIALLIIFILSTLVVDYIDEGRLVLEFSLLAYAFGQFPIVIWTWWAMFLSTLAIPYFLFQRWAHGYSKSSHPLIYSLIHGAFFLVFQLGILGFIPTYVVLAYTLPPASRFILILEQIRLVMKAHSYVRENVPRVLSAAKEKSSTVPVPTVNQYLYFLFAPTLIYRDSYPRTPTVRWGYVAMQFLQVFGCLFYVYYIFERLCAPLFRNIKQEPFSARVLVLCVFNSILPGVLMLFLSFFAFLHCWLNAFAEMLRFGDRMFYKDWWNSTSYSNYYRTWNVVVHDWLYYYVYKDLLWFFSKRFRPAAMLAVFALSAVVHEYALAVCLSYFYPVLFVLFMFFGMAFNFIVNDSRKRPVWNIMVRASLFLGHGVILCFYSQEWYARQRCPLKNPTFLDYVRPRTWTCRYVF
Outline: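 ACAT enzyme from rat adrenal homogenate in 0.2 M KH2PO4 buffer pH 7.4, 1000g 15 min 5 °C supernatant (microsomal fraction). Supernatant + BSA (50 mg/mL) + compound at final 5.2 μg/mL + buffer preincubated 10 min 37 °C; [14C]oleoyl-CoA (0.4 μCi) added, 30 min 37 °C. Lipids extracted, TLC; cholesteryl ester zone counted. Mean % inhibition vs no-compound control; Student's t test.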

[2] = test system: Rattus norvegicus; test: In vivo Triglyceride lowering activity at dose as 0.017 % of the diet.; format: functional
Outline: (§1)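 Male CFE or CD-1 Sprague-Dawley rats, 140-150 g; 8 per control group, 4 per test group. Compound mixed into ground chow (w/w) via MeOH-CHCl3 (1:3) solution, solvent evaporated; controls got solvent-treated chow. Fed ad libitum 5 days, food intake monitored, killed fed and bled. Serum sterols and triglycerides by adapted autoanalyzer methods; mean percent of control, Student's t test.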

[3] = test system: Rattus norvegicus; test: In vivo triglyceride lowering activity, dosed at 0.03 % of the diet; format: functional; outline: as §1
[4] = test system: Rattus norvegicus; test: In vivo Sterol lowering activity at dose as 0.017 % of the diet.; format: functional; outline: as §1
[5] = test system: Rattus norvegicus; test: In vivo Sterol lowering activity at dose as 0.05 % of the diet; format: functional; outline: as §1
[6] = test system: Rattus norvegicus; test: In vivo sterol lowering activity dosed at 0.10 % of the diet; format: functional; outline: as §1
[7] = test system: Rattus norvegicus; test: In vivo triglyceride lowering activity, dosed at 0.10 % of the diet.; format: functional; outline: as §1
[8] = test system: Rattus norvegicus; test: In vivo Sterol lowering activity at dose as 0.05 % of the diet.; format: functional; outline: as §1
[9] = test system: Rattus norvegicus; test: In vivo Sterol lowering activity at dose as 0.10 % of the diet.; format: functional; outline: as §1
[10] = test system: Rattus norvegicus; test: In vivo Triglyceride lowering activity at dose as 0.05 % of the diet.; format: functional; outline: as §1
[11] = test system: Rattus norvegicus; test: In vivo triglyceride lowering activity dosed at 0.10 % of the diet; format: functional; outline: as §1
[12] = test system: Rattus norvegicus; test: In vivo triglyceride lowering activity dosed at 0.05 % of the diet; format: functional; outline: as §1
[13] = test system: Rattus norvegicus; test: In vivo Triglyceride lowering activity at dose as 0.025% of the diet.; format: functional; outline: as §1
[14] = test system: Rattus norvegicus; test: In vivo Sterol lowering activity at dose as 0.025 % of the diet; format: functional; outline: as §1
[15] = test system: Rattus norvegicus; test: In vivo Triglyceride lowering activity at dose as 0.025% of the diet; format: functional; outline: as §1
[16] = test system: Rattus norvegicus; test: In vivo Sterol lowering activity at dose as 0.03 % of the diet.; format: functional; outline: as §1
[17] = test system: Rattus norvegicus; test: In vivo triglyceride lowering activity, dosed at 0.01 % of the diet.; format: functional; outline: as §1
[18] = test system: Rattus norvegicus; test: In vivo Sterol lowering activity at dose as 0.01 % of the diet..; format: functional; outline: as §1
[19] = test system: Rattus norvegicus; test: In vivo Triglyceride lowering activity at dose as 0.025 % of the diet; format: functional; outline: as §1
[20] = test system: Rattus norvegicus; test: In vivo Sterol lowering activity at dose as 0.025 % of the diet.; format: functional; outline: as §1
[21] = test system: Rattus norvegicus; test: In vivo Triglyceride lowering activity at dose as 0.017 % of the diet; format: functional; outline: as §1
[22] = test system: Rattus norvegicus; test: In vivo Sterol lowering activity at dose as 0.017 % of the diet; format: functional; outline: as §1
[23] = test system: Rattus norvegicus; test: In vivo Triglyceride lowering activity at dose as 0.025 % of the diet.; format: functional; outline: as §1

SMILES	inhibition [1]	Diet [2]	Diet [5]	serum sterol, percent of control [6]	Diet [7]	Diet [8]	serum sterol, percent of control [9]	Diet [10]	serum triglycerides, percent of control [11]	Diet [12]	Diet [20]	other results
CCOC(=O)c1ccc(NCc2ccccc2)cc1	45%	97%	90%	86%	78%							serum triglycerides, percent of control [3]: 88%; Diet [4]: 108%
CCOC(=O)c1ccc(NCCc2cccc3ccccc23)cc1	9%	112%				103%	94%	80%	73%			Diet [4]: 98%
CCOC(=O)c1ccc(NCc2ccc(OCc3ccccc3)cc2)cc1	45%	97%		91%	92%	100%				85%		Diet [4]: 105%
O=C(O)c1ccc(NCc2ccccc2)cc1	2%	92%	86%	87%					65%	62%		Diet [4]: 101%
CCOC(=O)c1ccc(NCCCCCCc2ccccc2)cc1	41%		84%	82%					43%	45%		Diet [13]: 59%; Diet [14]: 89%
O=C(O)c1ccc(NCCCCCCCCCc2ccccc2)cc1	< 28%		96%	92%					<68%	<58%		Diet [15]: <50%; Diet [14]: 96%
O=C(O)c1ccc(NCCCCc2cccs2)cc1	10%	94%			90%	98%	77%	89%				Diet [4]: 90%
CCOC(=O)c1ccc(NCCCc2ccc(N)cc2)cc1	28%						100%		79%			serum triglycerides, percent of control [3]: 70%; serum sterol level, percent of control [16]: 97%; Diet [17]: 113%; Diet [18]: 93%
CCOC(=O)c1ccc(NCCCc2ccccc2OC)cc1	64%				74%	107%	107%	66%			96%	Diet [19]: 61%
CCCCCCCOc1ccc(CNc2ccc(C(=O)OCC)cc2)cc1			<86%	90%					<80%	<76%		Serum triglycerides, % of control [21]: 88%; Diet [22]: 100%
CCOC(=O)c1ccc(NCCCCCc2ccccc2)cc1	69%		85%				90%		62%	66%	92%	Diet [13]: 84%
O=C(O)c1ccc(NCCc2ccc(OCc3ccccc3)cc2)cc1	18%				84%	103%		81%			100%	Diet [19]: 70%; Diet [9]: 86%
O=C(O)c1ccc(NCc2ccc(OCc3ccccc3)cc2)cc1	16%	91%				98%	97%		89%	85%	93%	
CCOC(=O)c1ccc(NCCc2cccs2)cc1	49%	81%		86%	69%	90%		94%				Diet [22]: 86%
COc1ccccc1CCCNc1ccc(C(=O)O)cc1	0%				72%	100%	110%	87%			102%	Diet [23]: 100%
CCCCCCCOc1ccc(CNc2ccc(C(=O)O)cc2)cc1	< 24%		<84%	<84%					<72%	<70%		Serum triglycerides, % of control [21]: 95%; Diet [22]: 100%
O=C(O)c1ccc(NCCCCCCc2ccccc2)cc1	17%		85%				86%		40%	46%		Diet [15]: 52%; Diet [14]: 83%
O=C(O)c1ccc(NCCc2cccc3ccccc23)cc1		89%				108%	93%		63%	67%		Diet [4]: 108%
CCCCCCCCCCCCCOc1ccc(CNc2ccc(C(=O)O)cc2)cc1	< 36%		100%	81%					<56%	<65%		Serum triglycerides, % of control [21]: <62%; Diet [22]: 100%
CCCCCCCCCCc1ccc(CNc2ccc(C(=O)O)cc2)cc1	< 51%		<88%	<78%					114%	113%		Serum triglycerides, % of control [21]: 100%; Diet [22]: 99%
CCOC(=O)c1ccc(NCCCCCCCCc2ccccc2)cc1	< 50%		96%	98%					<54%	<65%		Diet [15]: <61%; Diet [14]: 88%
CCOC(=O)c1ccc(NCCCCc2cccs2)cc1	56%				99%	97%	90%	96%			94%	Diet [13]: 89%
CCOC(=O)c1ccc(NCCCCCCCc2ccccc2)cc1	< 54%		89%	89%					<72%	<82%		Diet [15]: <84%; Diet [14]: 90%
O=C(O)c1ccc(NCCCCCCCCCCCc2ccccc2)cc1	< 24%		<76%	<83%					<74%	<69%		Diet [15]: <68%; Diet [14]: 83%
O=C(O)c1ccc(NCCCCCc2ccccc2)cc1	26%		84%		89%		108%	78%			95%	Diet [13]: 96%
O=C(O)c1ccc(NCCc2cccs2)cc1	5%	121%			103%	81%	88%	97%				Diet [4]: 74%
O=C(O)c1ccc(NCCCCCCCCCCc2ccccc2)cc1	< 44%		89%	<87%					81%	88%		Diet [15]: <79%; Diet [14]: <87%
COc1ccc(CNc2ccc(C(=O)O)cc2)cc1	5%					95%	94%	76%	60%		91%	Diet [19]: 69%
CCOC(=O)c1ccc(NCc2ccc(-c3ccccc3)cc2)cc1	19%		94%				94%	76%	52%		102%	Diet [23]: 74%
